Data reported in ChEMBL document CHEMBL1154962, “Novel 6-N-arylcarboxamidopyrazolo[4,3-d]pyrimidin-7-one derivatives as potential anti-cancer agents” (2010).

How the values were obtained:
[1] = molecular target: Platelet-derived growth factor receptor alpha (Homo sapiens) (UniProt P16234); experiment: Inhibition of human PDGFRalpha assessed as remaining enzyme activity at 10 uM; values are per cent of control
[2] = molecular target: T1, Aurora kinase A (Homo sapiens) (UniProt O14965); experiment: Inhibition of human Aurora A at 10 uM
T1 sequence (whole entry): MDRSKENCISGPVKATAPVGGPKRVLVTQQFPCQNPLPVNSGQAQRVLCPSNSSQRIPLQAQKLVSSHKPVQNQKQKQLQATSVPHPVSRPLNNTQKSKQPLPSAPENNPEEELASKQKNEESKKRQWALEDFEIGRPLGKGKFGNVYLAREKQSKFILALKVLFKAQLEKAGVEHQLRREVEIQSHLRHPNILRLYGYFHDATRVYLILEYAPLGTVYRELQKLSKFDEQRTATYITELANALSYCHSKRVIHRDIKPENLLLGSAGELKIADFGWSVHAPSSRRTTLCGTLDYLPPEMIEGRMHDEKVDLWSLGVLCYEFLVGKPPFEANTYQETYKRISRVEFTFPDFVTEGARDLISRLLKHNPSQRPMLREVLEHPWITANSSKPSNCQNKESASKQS

[3] = molecular target: T1, Aurora kinase A (Homo sapiens); experiment: Inhibition of human Aurora A assessed as remaining enzyme activity at 10 uM; values are per cent of control
[4] = test system: HT-29; experiment: Growth inhibition of human HT-29 cells after 2 days by MTT assay; assay type: functional; conditions: HT-29, 48 h
Method in brief: (§1)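 HT-29 and DU-145 cells seeded at 5 × 10⁴ cells/mL; serial concentrations added in duplicate; 37 °C, 5% CO₂, two days. MTT dye (Cell Titer96) for up to 4 h at 37 °C, then solubilization/stop mix overnight at room temperature; OD at 570 nm. GI₅₀ = concentration giving 50% growth inhibition; mean ± SEM of three or more experiments; doxorubicin as internal standard.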

[5] = test system: DU-145; experiment: Cytotoxicity against human DU145 cells at 100 uM after 2 days by sulforhodamine B assay; assay type: functional; conditions: DU-145, 48 h
Method in brief: (§2)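 Five human cancer lines (HT-29, DU-145, A-549, SK-MEL-2, SK-OV-3) seeded at 3–7 × 10³ cells/well; compounds at 100 µM added in duplicate; 37 °C, 5% CO₂, two days. Fixed with formalin, SRB stained, washed with 1% acetic acid, dye solubilized in 10 mM unbuffered Tris base; OD at 520 nm. Read-out is % inhibition.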

[6] = test system: DU-145; experiment: Growth inhibition of human DU145 cells after 2 days by MTT assay; assay type: functional; conditions: DU-145, 48 h
Method in brief: as §1

[7] = test system: HT-29; experiment: Cytotoxicity against human HT-29 cells at 100 uM after 2 days by sulforhodamine B assay; assay type: functional; conditions: HT-29, 48 h
Method in brief: as §2

[8] = molecular target: Glycogen synthase kinase-3 beta (Homo sapiens) (UniProt P49841); experiment: Inhibition of human GSK3-beta at 10 uM
[9] = molecular target: Epidermal growth factor receptor (Homo sapiens) (UniProt P00533); experiment: Inhibition of human EGFR assessed as remaining enzyme activity at 10 uM; values are per cent of control
[10] = molecular target: Glycogen synthase kinase-3 beta (Homo sapiens) (UniProt P49841); experiment: Inhibition of human GSK3-beta assessed as remaining enzyme activity at 10 uM; values are per cent of control

Glycogen synthase kinase-3 beta (Homo sapiens), sequence (P49841 whole entry, looked up): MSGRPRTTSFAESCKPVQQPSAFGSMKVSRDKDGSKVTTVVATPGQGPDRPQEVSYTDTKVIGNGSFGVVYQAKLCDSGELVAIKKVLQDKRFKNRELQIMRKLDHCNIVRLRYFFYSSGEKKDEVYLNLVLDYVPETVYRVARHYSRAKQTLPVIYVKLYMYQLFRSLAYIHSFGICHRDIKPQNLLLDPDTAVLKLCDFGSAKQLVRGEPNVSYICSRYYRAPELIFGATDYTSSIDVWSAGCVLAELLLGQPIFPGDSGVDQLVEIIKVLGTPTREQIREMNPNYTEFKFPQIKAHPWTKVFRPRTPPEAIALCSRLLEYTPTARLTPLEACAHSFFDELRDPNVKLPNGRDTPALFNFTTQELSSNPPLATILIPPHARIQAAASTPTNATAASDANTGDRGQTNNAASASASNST
Platelet-derived growth factor receptor alpha (Homo sapiens), sequence (P16234 whole entry): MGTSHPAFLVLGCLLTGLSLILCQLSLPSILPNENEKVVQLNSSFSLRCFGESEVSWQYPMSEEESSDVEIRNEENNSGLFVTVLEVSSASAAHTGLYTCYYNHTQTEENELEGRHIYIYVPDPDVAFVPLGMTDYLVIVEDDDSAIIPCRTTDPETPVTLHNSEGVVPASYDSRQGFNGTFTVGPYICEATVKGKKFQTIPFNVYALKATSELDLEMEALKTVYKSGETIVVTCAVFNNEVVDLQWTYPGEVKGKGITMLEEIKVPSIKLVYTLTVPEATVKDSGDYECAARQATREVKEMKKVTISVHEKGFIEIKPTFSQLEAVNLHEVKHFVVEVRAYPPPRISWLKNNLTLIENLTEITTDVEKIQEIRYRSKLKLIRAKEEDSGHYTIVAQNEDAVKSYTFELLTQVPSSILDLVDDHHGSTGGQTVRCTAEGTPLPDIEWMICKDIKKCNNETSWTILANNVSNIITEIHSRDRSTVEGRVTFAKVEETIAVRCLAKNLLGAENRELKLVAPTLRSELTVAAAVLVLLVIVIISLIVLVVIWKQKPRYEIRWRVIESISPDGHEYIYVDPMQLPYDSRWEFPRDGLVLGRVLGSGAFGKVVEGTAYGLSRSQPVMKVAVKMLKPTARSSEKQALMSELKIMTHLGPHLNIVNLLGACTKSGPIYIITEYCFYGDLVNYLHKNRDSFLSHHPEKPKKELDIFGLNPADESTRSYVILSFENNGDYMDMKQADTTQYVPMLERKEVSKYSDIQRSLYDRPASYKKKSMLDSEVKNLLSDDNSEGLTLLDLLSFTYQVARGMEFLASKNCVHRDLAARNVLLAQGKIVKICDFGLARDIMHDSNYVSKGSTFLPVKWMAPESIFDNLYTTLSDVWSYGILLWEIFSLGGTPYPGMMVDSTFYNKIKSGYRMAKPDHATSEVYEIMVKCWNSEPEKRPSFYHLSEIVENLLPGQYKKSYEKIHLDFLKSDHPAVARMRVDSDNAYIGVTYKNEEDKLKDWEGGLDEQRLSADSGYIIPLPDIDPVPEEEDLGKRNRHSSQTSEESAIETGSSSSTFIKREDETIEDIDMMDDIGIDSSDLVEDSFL
Epidermal growth factor receptor (Homo sapiens), sequence (P00533 whole entry): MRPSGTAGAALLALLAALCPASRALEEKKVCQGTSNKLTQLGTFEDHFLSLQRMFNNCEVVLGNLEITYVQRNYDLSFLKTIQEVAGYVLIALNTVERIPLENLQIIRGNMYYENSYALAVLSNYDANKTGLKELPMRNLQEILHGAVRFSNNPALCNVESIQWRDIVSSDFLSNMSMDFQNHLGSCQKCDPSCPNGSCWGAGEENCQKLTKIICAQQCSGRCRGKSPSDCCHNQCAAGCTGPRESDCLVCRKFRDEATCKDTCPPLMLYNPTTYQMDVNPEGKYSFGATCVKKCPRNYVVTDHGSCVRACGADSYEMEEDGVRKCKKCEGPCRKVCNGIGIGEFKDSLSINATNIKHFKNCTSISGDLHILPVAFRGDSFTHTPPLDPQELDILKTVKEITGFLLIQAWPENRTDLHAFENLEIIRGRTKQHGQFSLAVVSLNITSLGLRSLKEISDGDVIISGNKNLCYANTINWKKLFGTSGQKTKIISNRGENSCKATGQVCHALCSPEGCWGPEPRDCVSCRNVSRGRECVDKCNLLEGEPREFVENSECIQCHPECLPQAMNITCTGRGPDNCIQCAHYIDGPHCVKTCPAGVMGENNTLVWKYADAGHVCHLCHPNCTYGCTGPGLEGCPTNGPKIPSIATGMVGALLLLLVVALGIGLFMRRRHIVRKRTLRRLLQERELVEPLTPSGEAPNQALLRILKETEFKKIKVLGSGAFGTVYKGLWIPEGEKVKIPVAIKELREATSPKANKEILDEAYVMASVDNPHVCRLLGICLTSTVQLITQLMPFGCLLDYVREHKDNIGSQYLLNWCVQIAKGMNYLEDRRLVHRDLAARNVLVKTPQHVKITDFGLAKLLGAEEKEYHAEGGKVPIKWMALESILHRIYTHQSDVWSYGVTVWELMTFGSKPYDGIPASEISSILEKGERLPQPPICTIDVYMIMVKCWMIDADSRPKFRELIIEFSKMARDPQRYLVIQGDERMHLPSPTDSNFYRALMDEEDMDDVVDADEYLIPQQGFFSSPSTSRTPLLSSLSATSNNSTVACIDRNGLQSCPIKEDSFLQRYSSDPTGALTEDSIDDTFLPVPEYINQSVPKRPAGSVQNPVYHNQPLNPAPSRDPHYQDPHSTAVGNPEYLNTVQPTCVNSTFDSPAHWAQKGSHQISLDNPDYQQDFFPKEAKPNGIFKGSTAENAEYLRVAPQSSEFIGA

| residual activity [1] [%] | inhibition [2] [%] | residual activity [3] [%] | GI50 [4] [µM] | GI50 [6] [µM] | inhibition [8] [%] | residual activity [9] [%] | residual activity [10] [%] | Structure (SMILES) | inhibition at 100 µM [5] [%] | inhibition at 100 µM [7] [%] |
| --- | --- | --- | --- | --- | --- | --- | --- | --- | --- | --- |
| 105 | 84 | 16 | 0.71 | 29.1 | 89 | 86 | 11 | CCCCc1nc2c(-c3ccc(Cl)cc3)n[nH]c2c(=O)n1NC(=O)c1ccccc1 | 93 | 89.5 |
| 92 | 93 | 7 | 5.37 | 12.9 | 94 | 82 | 6 | CCCCCc1nc2c(-c3ccc(Cl)cc3)n[nH]c2c(=O)n1NC(=O)c1cccc(C)c1 | 88.8 | 90.5 |
| 95 | 82 | 18 | 0.44 | 1.07 | 89 | 85 | 11 | Cc1cccc(C(=O)Nn2c(CC3CCCCC3)nc3c(-c4ccc(Cl)cc4)n[nH]c3c2=O)c1 | 85.9 | 88.7 |
